According to ChEMBL document CHEMBL4814016, “Balancing potency and basicity by incorporating fluoropyridine moieties: Discovery of a 1-amino-3,4-dihydro-2,6-naphthyridine BACE1 inhibitor that affords robust and sustained central Aβ reduction” (Eur J Med Chem, 2021):

Assays:
[1] = target: T1, Beta-secretase 1 (Homo sapiens, UniProt P56817); assay: Inhibition of BACE1 in human SH-SY5Y cells expressing APP assessed as reduction in Abeta40 by HTRF assay; format: cell-based
Procedure, shortened: (§1)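 The figures are means of at least two determinations. BACE1 activity was measured with a biochemical HTRF assay on an APP-derived peptide substrate. In the cellular assay, secreted Aβ40 from SH-SY5Y neuroblastoma cells transfected with human APP was measured by HTRF, and the IC50 derived from it.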

[2] = Dissociation constant, pKa of compound by capillary electrophoresis; format: physicochemical
Procedure, shortened: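 pKa measured by capillary electrophoresis.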

[3] = target: T1, Beta-secretase 1; assay: Inhibition of BACE1 (unknown origin)
[4] = target: T1, Beta-secretase 1; assay: Inhibition of BACE1 (unknown origin) by HTRF assay; procedure, shortened: as §1
[5] = target: P-gp (MDR1, ABCB1) (Homo sapiens, UniProt P08183); assay: Substrate activity at P-gp (unknown origin) transfected in LLC-PK1 cells expressing human MDR1 gene assessed as efflux ratio; format: ADME, cell-based
Sequence of P-gp (MDR1, ABCB1) (P08183 whole entry): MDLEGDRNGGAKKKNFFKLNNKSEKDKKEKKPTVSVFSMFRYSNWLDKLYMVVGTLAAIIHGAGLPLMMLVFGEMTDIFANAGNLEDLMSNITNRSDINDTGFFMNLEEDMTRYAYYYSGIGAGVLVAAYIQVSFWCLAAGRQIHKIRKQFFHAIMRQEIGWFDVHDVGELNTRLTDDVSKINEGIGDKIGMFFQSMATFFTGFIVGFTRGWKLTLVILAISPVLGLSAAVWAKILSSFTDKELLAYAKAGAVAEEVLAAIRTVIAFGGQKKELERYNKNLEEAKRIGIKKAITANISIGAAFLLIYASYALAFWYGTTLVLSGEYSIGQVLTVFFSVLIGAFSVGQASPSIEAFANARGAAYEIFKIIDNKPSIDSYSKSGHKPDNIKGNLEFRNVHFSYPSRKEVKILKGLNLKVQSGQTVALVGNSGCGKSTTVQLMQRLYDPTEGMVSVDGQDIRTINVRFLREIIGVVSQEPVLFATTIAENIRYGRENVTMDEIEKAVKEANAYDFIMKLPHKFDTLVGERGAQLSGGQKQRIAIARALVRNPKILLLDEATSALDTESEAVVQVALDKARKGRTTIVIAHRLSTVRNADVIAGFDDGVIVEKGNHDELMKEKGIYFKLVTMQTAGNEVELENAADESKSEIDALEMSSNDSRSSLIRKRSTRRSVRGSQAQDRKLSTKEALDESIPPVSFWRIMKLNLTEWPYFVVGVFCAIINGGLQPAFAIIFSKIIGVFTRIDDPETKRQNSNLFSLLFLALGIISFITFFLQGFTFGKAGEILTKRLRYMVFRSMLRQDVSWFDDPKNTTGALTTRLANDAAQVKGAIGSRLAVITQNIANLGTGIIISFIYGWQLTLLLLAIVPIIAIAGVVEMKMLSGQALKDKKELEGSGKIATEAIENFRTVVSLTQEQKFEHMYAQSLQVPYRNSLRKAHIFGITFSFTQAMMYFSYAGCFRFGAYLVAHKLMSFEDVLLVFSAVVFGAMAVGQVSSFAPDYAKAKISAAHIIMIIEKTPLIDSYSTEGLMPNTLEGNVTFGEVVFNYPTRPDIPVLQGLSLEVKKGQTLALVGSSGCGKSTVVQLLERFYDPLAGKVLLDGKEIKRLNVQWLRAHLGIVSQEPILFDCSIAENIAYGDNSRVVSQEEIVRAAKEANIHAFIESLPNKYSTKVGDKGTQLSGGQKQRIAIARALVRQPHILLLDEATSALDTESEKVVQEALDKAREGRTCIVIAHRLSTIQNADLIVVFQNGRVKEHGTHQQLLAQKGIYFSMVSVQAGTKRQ

[6] = target: hERG (KCNH2) (Homo sapiens, UniProt Q12809); assay: Inhibition of human ERG at 5 uM by automated patch clamp assay relative to control
Sequence of hERG (KCNH2) (Q12809 whole entry): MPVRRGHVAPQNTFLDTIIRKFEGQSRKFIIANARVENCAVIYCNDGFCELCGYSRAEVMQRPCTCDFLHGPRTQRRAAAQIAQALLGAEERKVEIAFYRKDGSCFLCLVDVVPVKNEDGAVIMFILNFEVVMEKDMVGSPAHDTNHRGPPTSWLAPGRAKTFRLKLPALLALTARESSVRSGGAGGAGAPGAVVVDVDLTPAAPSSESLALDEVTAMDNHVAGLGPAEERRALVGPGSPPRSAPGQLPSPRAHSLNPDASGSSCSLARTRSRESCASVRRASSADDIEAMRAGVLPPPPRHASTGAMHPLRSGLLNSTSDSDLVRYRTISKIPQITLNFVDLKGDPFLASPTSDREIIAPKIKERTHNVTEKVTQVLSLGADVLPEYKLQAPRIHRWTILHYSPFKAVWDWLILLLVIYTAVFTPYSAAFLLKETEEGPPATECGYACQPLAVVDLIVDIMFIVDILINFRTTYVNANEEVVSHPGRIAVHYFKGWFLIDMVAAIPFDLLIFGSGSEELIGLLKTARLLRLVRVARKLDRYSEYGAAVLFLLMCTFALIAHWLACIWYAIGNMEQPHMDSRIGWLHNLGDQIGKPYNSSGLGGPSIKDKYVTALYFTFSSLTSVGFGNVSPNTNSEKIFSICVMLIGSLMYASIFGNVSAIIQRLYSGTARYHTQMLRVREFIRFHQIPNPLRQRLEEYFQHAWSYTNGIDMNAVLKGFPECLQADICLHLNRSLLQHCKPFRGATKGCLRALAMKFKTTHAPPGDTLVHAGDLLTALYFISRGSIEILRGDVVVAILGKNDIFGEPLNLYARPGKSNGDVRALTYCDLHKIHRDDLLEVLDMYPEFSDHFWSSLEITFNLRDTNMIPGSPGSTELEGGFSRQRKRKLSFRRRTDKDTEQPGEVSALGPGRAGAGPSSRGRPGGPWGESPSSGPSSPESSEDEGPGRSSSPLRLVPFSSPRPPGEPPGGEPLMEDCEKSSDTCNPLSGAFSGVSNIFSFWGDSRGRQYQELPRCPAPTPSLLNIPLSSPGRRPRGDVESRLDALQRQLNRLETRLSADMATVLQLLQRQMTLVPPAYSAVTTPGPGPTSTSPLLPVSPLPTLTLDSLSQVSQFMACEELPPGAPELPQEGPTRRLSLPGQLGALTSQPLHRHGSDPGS
Procedure, shortened: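 hERG inhibition measured at 5 µM with an automated patch clamp assay.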

[7] = Metabolic stability in rat liver microsomes assessed as parent compound remaining measured after 30 mins; format: ADME, Microsome; conditions: read-out: Stabilty
Procedure, shortened: (§2)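 Parent compound remaining (%) measured after 30 min incubation in rat or dog liver microsomes.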

[8] = Fraction unbound in rat serum; format: ADME, cell-free
Procedure, shortened: (§3)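 Fraction unbound measured in rat and dog serum.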

[9] = Clearance in rat at 0.5 mg/kg, iv; format: ADME, organism-based; conditions: in vivo
Procedure, shortened: (§4)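 Single iv dose of 0.5 mg/kg in rats, n = 2. Total clearance and steady-state volume of distribution were taken from the plasma profile.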

[10] = Volume of distribution at steady state in rat at 0.5 mg/kg, iv; format: ADME, organism-based; conditions: in vivo, read-out: Vdss; procedure, shortened: as §4
[11] = Ratio of drug level in brain to plasma in rat at 0.5 mg/kg, iv; format: ADME, organism-based
Procedure, shortened: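 Rats given 0.5 mg/kg iv, n = 2. Result is the total brain-to-plasma concentration ratio (Kp).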

[12] = AUC in rat at 1 mg/kg, po; format: ADME, organism-based; set-up: dose 1 mg/kg; conditions: in vivo
Procedure, shortened: (§5)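 Rats dosed orally at 1 mg/kg, n = 2. Plasma AUC, Cmax and Tmax were taken from the profile. Bioavailability was calculated against an iv dose of 0.5 mg/kg, n = 2.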

[13] = Cmax in rat at 1 mg/kg, po; format: ADME, organism-based; set-up: route oral, dose 1 mg/kg; conditions: in vivo; procedure, shortened: as §5
[14] = Tmax in rat at 1 mg/kg, po; format: ADME, organism-based; conditions: in vivo; procedure, shortened: as §5
[15] = Oral bioavailability in rat at 1 mg/kg; format: ADME, organism-based; conditions: in vivo; procedure, shortened: as §5
[16] = Metabolic stability in Beagle dog liver microsomes assessed as parent compound remaining measured after 30 mins; format: ADME, Canis lupus familiaris, Microsome; conditions: read-out: Stabilty; procedure, shortened: as §2
[17] = Fraction unbound in Beagle dog serum; format: ADME, cell-free, Canis lupus familiaris; procedure, shortened: as §3
[18] = Plasma concentration in Beagle dog at 1 mg/kg, po measured after 3 hrs; format: ADME, organism-based, Canis lupus familiaris
Procedure, shortened: (§6)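 Beagle dogs, n = 3, were given 1 mg/kg orally as a suspension in 0.5% methylcellulose. Plasma and CSF drug concentrations were measured at 3, 7, 10 and 24 h. The CSF ratio is CSF concentration over unbound plasma concentration.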

[19] = Plasma concentration in Beagle dog at 1 mg/kg, po measured after 7 hrs; format: ADME, organism-based, Canis lupus familiaris; procedure, shortened: as §6
[20] = Plasma concentration in Beagle dog at 1 mg/kg, po measured after 10 hrs; format: ADME, organism-based, Canis lupus familiaris; procedure, shortened: as §6
[21] = Plasma concentration in Beagle dog at 1 mg/kg, po measured after 24 hrs; format: ADME, organism-based, Canis lupus familiaris; procedure, shortened: as §6
[22] = Drug concentration in Beagle dog cerebrospinal fluid at 1 mg/kg, po measured after 10 hrs; format: ADME, organism-based, Canis lupus familiaris; conditions: read-out: Ct; procedure, shortened: as §6
[23] = Drug concentration in Beagle dog cerebrospinal fluid at 1 mg/kg, po measured after 24 hrs; format: ADME, organism-based, Canis lupus familiaris; conditions: read-out: Ct; procedure, shortened: as §6
[24] = Ratio of drug level in Cerebrospinal fluid to plasma in Beagle dog at 1 mg/kg, po measured after 10 hrs; format: ADME, organism-based, Canis lupus familiaris, CSF/Plasma; procedure, shortened: as §6
[25] = Ratio of drug level in Cerebrospinal fluid to plasma in Beagle dog at 1 mg/kg, po measured after 24 hrs; format: ADME, organism-based, Canis lupus familiaris, CSF/Plasma; procedure, shortened: as §6
[26] = In vivo inhibition of amyloid beta in Beagle dog cerebrospinal fluid at 1 mg/kg, po measured after 10 hrs by ELISA; format: functional; conditions: Canis lupus familiaris
Procedure, shortened: (§7)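 Beagle dogs, n = 3, received 1 mg/kg orally as a 0.5% methylcellulose suspension. Total Aβ in CSF was measured by ELISA at 10 and 24 h and expressed as % reduction.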

[27] = In vivo inhibition of amyloid beta in Beagle dog cerebrospinal fluid at 1 mg/kg, po measured after 24 hrs by ELISA; format: functional; conditions: Canis lupus familiaris; procedure, shortened: as §7
[28] = Ratio of drug level in Beagle dog cerebrospinal fluid after 10 hrs to IC50 for inhibition of BACE1 in human SH-SY5Y cells expressing APP assessed as reduction in Abeta40 by HTRF assay; format: cell-based
Procedure, shortened: (§8)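 CSF drug concentration in dogs dosed orally at 1 mg/kg (0.5% methylcellulose suspension) at 10 and 24 h, divided by the cellular Aβ40 HTRF IC50 from SH-SY5Y cells expressing human APP.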

[29] = Ratio of drug level in Beagle dog cerebrospinal fluid after 24 hrs to IC50 for inhibition of BACE1 in human SH-SY5Y cells expressing APP assessed as reduction in Abeta40 by HTRF assay; format: cell-based; procedure, shortened: as §8
[30] = AUC in Beagle dog at 1 mg/kg, po; conditions: in vivo
[31] = Cmax in Beagle dog at 1 mg/kg, po; conditions: in vivo
[32] = Tmax in Beagle dog at 1 mg/kg, po; conditions: in vivo

T1 sequence (P56817 whole entry): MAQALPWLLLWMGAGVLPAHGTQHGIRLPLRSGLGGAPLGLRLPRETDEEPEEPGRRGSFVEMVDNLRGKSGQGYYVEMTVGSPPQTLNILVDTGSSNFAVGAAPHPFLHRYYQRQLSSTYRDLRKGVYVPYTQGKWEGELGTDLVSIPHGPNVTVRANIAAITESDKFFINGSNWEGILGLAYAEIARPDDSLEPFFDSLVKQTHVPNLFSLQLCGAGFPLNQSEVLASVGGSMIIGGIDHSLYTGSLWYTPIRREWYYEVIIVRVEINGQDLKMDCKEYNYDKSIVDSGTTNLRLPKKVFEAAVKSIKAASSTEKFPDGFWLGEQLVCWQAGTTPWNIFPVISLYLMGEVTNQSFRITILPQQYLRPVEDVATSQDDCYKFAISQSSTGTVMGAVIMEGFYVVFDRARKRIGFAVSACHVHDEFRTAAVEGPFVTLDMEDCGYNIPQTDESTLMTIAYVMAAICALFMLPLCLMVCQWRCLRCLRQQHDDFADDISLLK

CC1(c2cc(NC(=O)c3ccc(C#N)cn3)ccc2F)Cc2ncccc2C(N)=N1 (configuration not stated)
IC50 [1]: 4.1 nM | pKa [2]: 9.4

CC1(c2cc(NC(=O)c3ccc(C#N)cn3)ccc2F)N=C(N)c2ccccc2O1 (configuration not stated)
IC50 [3]: 82 nM

C[C@@]1(c2cc(NC(=O)c3ccc(C#N)cn3)ccc2F)Cc2c(ccnc2F)C(N)=N1
IC50 [4]: 9.1 nM | IC50 [1]: 0.41 nM | pKa [2]: 8.2 | efflux ratio [5]: 13 | inhibition at 5 µM [6]: 88% | remaining at 0.5 h [7]: 22% | fraction unbound [8]: 0.15 | clearance [9]: 45 mL/min/kg | Vd [10]: 14 L/kg | Kp [11]: 0.28 | AUC [12]: 122 ng·h/mL | Cmax [13]: 9 ng/mL | Tmax [14]: 4 h | bioavailability [15]: 33% | remaining at 0.5 h [16]: 93% | fraction unbound [17]: 0.14 | concentration at 3 h [18]: 72 ng/mL | concentration at 7 h [19]: 65 ng/mL | concentration at 10 h [20]: 64 ng/mL | concentration at 24 h [21]: 47 ng/mL | concentration at 10 h [22]: 0.56 ng/mL | concentration at 24 h [23]: 0.52 ng/mL | Kp at 10 h [24]: 0.07 | Kp at 24 h [25]: 0.083 | inhibition in vivo at 1 mg/kg [26]: 49% | inhibition in vivo at 1 mg/kg [27]: 47% | Ratio [28]: 3.3 | Ratio [29]: 3 | AUC [30]: 3890 ng·h/mL | Cmax [31]: 78 ng/mL | Tmax [32]: 4.3 h

CC1(c2cc(NC(=O)c3ccc(C#N)cn3)ccc2F)Cc2c(F)cncc2C(N)=N1 (configuration not stated)
IC50 [4]: 12 nM | IC50 [1]: 0.25 nM | pKa [2]: 7.6 | efflux ratio [5]: 13 | inhibition at 5 µM [6]: 72%

CC1(c2cc(NC(=O)c3ccc(C#N)cn3)ccc2F)Cc2ccncc2C(N)=N1 (configuration not stated)
IC50 [4]: 8.1 nM | IC50 [1]: 1.3 nM | pKa [2]: 9.5 | inhibition at 5 µM [6]: 83%

CC1(c2cc(NC(=O)c3ccc(C#N)cn3)ccc2F)Cc2cncc(F)c2C(N)=N1 (configuration not stated)
IC50 [4]: 118 nM | IC50 [1]: 11 nM | pKa [2]: 7.3 | inhibition at 5 µM [6]: 92%

CC1(c2cc(NC(=O)c3ccc(C#N)cn3)ccc2F)Cc2cnccc2C(N)=N1 (configuration not stated)
IC50 [4]: 21 nM | IC50 [1]: 1.5 nM | pKa [2]: 9 | efflux ratio [5]: 37 | inhibition at 5 µM [6]: 85%

CC1(c2cc(NC(=O)c3ccc(C#N)cn3)ccc2F)Cc2cccnc2C(N)=N1 (configuration not stated)
IC50 [4]: 394 nM | IC50 [1]: 26 nM | pKa [2]: 9.8

CC1(c2cc(NC(=O)c3ccc(C#N)cn3)ccc2F)Cc2c(ccnc2F)C(N)=N1 (configuration not stated)
IC50 [4]: 14 nM | IC50 [1]: 0.36 nM
